ChEMBL document CHEMBL1255444, “In vitro antibacterial activities of JNJ-Q2, a new broad-spectrum fluoroquinolone” (Antimicrob Agents Chemother, 2010)
In brackets after ≈: the same amount, converted by molar mass. Activity calls are given as the source filed them. The calls are words filed in the database; no cut-off is given here.

Experiments:
Streptococcus pyogenes = experiment: Antibacterial activity against Streptococcus pyogenes by broth microdilution method; format: functional
Procedure, shortened: (§1)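 MICs by CLSI M07-A7 broth microdilution in cation-adjusted Mueller-Hinton medium. For S. pneumoniae the medium was supplemented with 5% lysed horse blood. CLSI quality control strains were run alongside as appropriate.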

Staphylococcus aureus [1] = experiment: Antibacterial activity against methicillin-resistant Staphylococcus aureus isolate OC2838 by broth microdilution method; format: functional
Procedure, shortened: (§2)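 CLSI M07-A7 broth microdilution MIC. Medium was cation-adjusted Mueller-Hinton broth. For S. pneumoniae it was Mueller-Hinton supplemented with 5% lysed horse blood. CLSI quality-control strains were included as appropriate.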

Staphylococcus aureus [2] = experiment: Antibacterial activity against methicillin-resistant Staphylococcus aureus isolate OC11223 by broth microdilution method; format: functional; procedure, shortened: as §2
Providencia stuartii = experiment: Antibacterial activity against Providencia stuartii by broth microdilution method; format: functional; procedure, shortened: as §1
Streptococcus pneumoniae [3] = experiment: Antibacterial activity against Streptococcus pneumoniae isolate OC6585 assessed as log reduction in bacterial growth at 4 times MIC measured at 24 hrs by time-kill assay; format: functional
Procedure, shortened: (§3)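 Drug was diluted from 50× stocks made in water or acidified water. Samples were taken at 6 and 24 h and serially diluted onto TSA-5% sheep blood plates. Plates were incubated 20–24 h at 37°C in 5% CO2 before counting CFU. Log10 titer change is given relative to the starting inoculum.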

Staphylococcus aureus [4] = experiment: Antibacterial activity against methicillin-resistant Staphylococcus aureus isolate OC17042 harboring gyrA S84L/G106D, parC S80F and parE D732N mutant gene by broth microdilution method; format: functional; procedure, shortened: as §2
Streptococcus pneumoniae [5] = experiment: Antibacterial activity against Streptococcus pneumoniae isolate OC6790 assessed as log reduction in bacterial growth at 4 times MIC measured at 24 hrs by time-kill assay; format: functional; procedure, shortened: as §3
[6] = Plasma protein binding in rat infected with gram-positive bacteria; format: ADME, cell-free; conditions: read-out: PPB (converted)
Streptococcus pneumoniae [7] = experiment: Antibacterial activity against Streptococcus pneumoniae isolate OC6610 assessed as log reduction in bacterial growth at 4 times MIC measured at 24 hrs by time-kill assay; format: functional; procedure, shortened: as §3
Staphylococcus aureus [8] = experiment: Antibacterial activity against methicillin-resistant Staphylococcus aureus isolate OC11521 harboring gyrA S84L/S85P, parC E84G mutant gene by broth microdilution method; format: functional; procedure, shortened: as §2
Staphylococcus aureus [9] = experiment: Antibacterial activity against methicillin-susceptible Staphylococcus aureus by broth microdilution method; format: functional
Streptococcus pneumoniae [10] = experiment: Ratio of Ciprofloxacin MIC90 to compound MIC90 for ciprofloxacin-resistant Streptococcus pneumoniae; format: functional
Haemophilus influenzae = experiment: Antibacterial activity against Haemophilus influenzae by broth microdilution method; format: functional; procedure, shortened: as §1
Staphylococcus aureus [11] = experiment: Antibacterial activity against methicillin-resistant Staphylococcus aureus isolate OC8525 harboring wild type quinolone resistance-determining region by agar dilution method; format: functional
Procedure, shortened: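 CLSI agar dilution MIC on cation-adjusted Mueller-Hinton medium. These were the MIC values used for the resistance studies, and CLSI quality-control strains were included as appropriate.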

Staphylococcus aureus [12] = experiment: Antibacterial activity against methicillin-resistant Staphylococcus aureus isolate OC4222 harboring gyrA S84L and parC S80F mutant gene assessed as log reduction in bacterial growth at 2 times MIC measured at 24 hrs by time-kill assay; format: functional
Procedure, shortened: (§4)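 Overnight MRSA cultures were diluted into fresh cation-adjusted Mueller-Hinton broth to about 5 × 10^6 CFU/ml. […] Samples were plated serially diluted on trypticase soy agar, and CFU were counted after 20-24 h at 37°C. Value is the log10 decrease at 24 h from the starting inoculum; detection limit 100 CFU.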

Streptococcus pneumoniae [13] = experiment: Antibacterial activity against penicillin-resistant Streptococcus pneumoniae by broth microdilution method; format: functional, organism-based
Procedure, shortened: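 CLSI M07-A7 broth microdilution MIC in cation-adjusted Mueller-Hinton medium. For S. pneumoniae the medium was supplemented with 5% lysed horse blood. CLSI quality-control strains were included as appropriate.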

Streptococcus pneumoniae [14] = experiment: Antibacterial activity against Streptococcus pneumoniae isolate OC5462 assessed as log reduction in bacterial growth at 2 times MIC measured at 24 hrs by time-kill assay; format: functional; procedure, shortened: as §3
Streptococcus pneumoniae [15] = experiment: Antibacterial activity against Streptococcus pneumoniae OC7452 harboring parC S79Y mutant gene by agar dilution method; format: functional
Procedure, shortened: (§5)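 MICs for the resistance-selection studies were determined by CLSI agar dilution on Mueller-Hinton medium. For S. pneumoniae the medium was supplemented with 5% lysed horse blood. For MRSA fluctuation-assay strains an arithmetic agar dilution scheme was used for a more precise MIC.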

Staphylococcus aureus [16] = experiment: Antibacterial activity against methicillin-resistant Staphylococcus aureus isolate OC8525 harboring wild type quinolone resistance-determining region assessed as log reduction in bacterial growth at 4 times MIC measured at 24 hrs by time-kill assay; format: functional
Procedure, shortened: (§6)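 Time-kill in cation-adjusted Mueller-Hinton broth. […] Samples were taken up to 24 h, serially diluted onto TSA and counted after 20–24 h at 37°C. Result is log10 decrease at 24 h from the starting inoculum; detection limit 100 CFU.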

Staphylococcus aureus [17] = experiment: Antibacterial activity against Staphylococcus aureus […] by broth microdilution method; format: functional; procedure, shortened: as §2
Streptococcus pneumoniae [18] = experiment: Antibacterial activity against Streptococcus pneumoniae isolate OC7189 assessed as log reduction in bacterial growth at 2 times MIC measured at 6 hrs by time-kill assay; format: functional; procedure, shortened: as §3
Staphylococcus aureus [19] = experiment: Antibacterial activity against methicillin-resistant Staphylococcus aureus by broth microdilution method; format: functional; procedure, shortened: as §2
Streptococcus pneumoniae [20] = experiment: Ratio of Gemifloxacin MIC90 to compound MIC90 for ciprofloxacin-resistant Streptococcus pneumoniae; format: functional
Streptococcus pneumoniae [21] = experiment: Ratio of Levofloxacin MIC90 to compound MIC90 for ciprofloxacin-resistant Streptococcus pneumoniae; format: functional
[22] = Aqueous solubility of the compound; format: physicochemical
Staphylococcus aureus [23] = experiment: Antibacterial activity against methicillin-resistant Staphylococcus aureus isolate OC8530 harboring gyrA S84L and parC I143V mutant gene assessed as log reduction in bacterial growth at 4 times MIC measured at 24 hrs by time-kill assay; format: functional; procedure, shortened: as §6
Streptococcus pneumoniae [24] = experiment: Antibacterial activity against erythromycin-resistant Streptococcus pneumoniae by broth microdilution method; format: functional, organism-based; procedure, shortened: as §2
Moraxella catarrhalis = experiment: Antibacterial activity against Moraxella catarrhalis by broth microdilution method; format: functional; procedure, shortened: as §1
Streptococcus pneumoniae [25] = experiment: Antibacterial activity against ciprofloxacin-resistant Streptococcus pneumoniae by broth microdilution method; format: functional; procedure, shortened: as §2
Staphylococcus aureus [26] = experiment: Antibacterial activity against methicillin-resistant Staphylococcus aureus isolate OC11696 assessed as log reduction in bacterial growth at 4 times MIC measured at 24 hrs by time-kill assay; format: functional; procedure, shortened: as §4
Streptococcus pneumoniae [27] = experiment: Antibacterial activity against Streptococcus pneumoniae isolate OC7348 assessed as log reduction in bacterial growth at 2 times MIC measured at 6 hrs by time-kill assay; format: functional; procedure, shortened: as §3
Staphylococcus aureus [28] = experiment: Antibacterial activity against methicillin-resistant Staphylococcus aureus isolate OC11150 harboring gyrA S84L and parC S80Y mutant gene by agar dilution method; format: functional; procedure, shortened: as §5
Streptococcus pneumoniae [29] = experiment: Antibacterial activity against Streptococcus pneumoniae isolate OC6790 assessed as log reduction in bacterial growth at 2 times MIC measured at 24 hrs by time-kill assay; format: functional; procedure, shortened: as §3
Streptococcus pneumoniae [30] = experiment: Antibacterial activity against Streptococcus pneumoniae isolate OC7376 by broth microdilution method; format: functional; procedure, shortened: as §2
[31] = Dissociation constant, pKa of the compound; format: physicochemical

Molecule `COc1c(N2CCC/C(=C(\F)CN)C2)c(F)cc2c(=O)c(C(=O)O)cn(C3CC3)c12` [ACORAFLOXACIN] has an MIC (Streptococcus pyogenes) of 0.008 µg/mL (≈ 0.0191 µM), an MIC50 (Streptococcus pyogenes) of 0.008 µg/mL (≈ 0.0191 µM) and an MIC90 (Streptococcus pyogenes) of 0.015 µg/mL (≈ 0.0358 µM). For the same molecule, the MIC (Staphylococcus aureus [1]) was 0.25 µg/mL (≈ 0.596 µM), the MIC (Staphylococcus aureus [2]) was 0.008 µg/mL (≈ 0.0191 µM) and the MIC50 (Providencia stuartii) was 2 µg/mL (≈ 4.77 µM). It also gave an MIC90 (Providencia stuartii) of 4 µg/mL (≈ 9.54 µM), a deltalog10CFU/ml (Streptococcus pneumoniae [3]) of 6.6 and an MIC (Staphylococcus aureus [4]) of 0.5 µg/mL (≈ 1.19 µM). The deltalog10CFU/ml (Streptococcus pneumoniae [5]) was 6.8, the fraction unbound [6] was 0.44 and the deltalog10CFU/ml (Streptococcus pneumoniae [7]) was 6.9. For the same molecule, the MIC (Staphylococcus aureus [8]) was 1 µg/mL (≈ 2.38 µM), the MIC50 (Staphylococcus aureus [9]) was 0.015 µg/mL (≈ 0.0358 µM) and the MIC90 (Staphylococcus aureus [9]) was 0.015 µg/mL (≈ 0.0358 µM). For the same molecule, the Ratio (Streptococcus pneumoniae [10]) was 9, the MIC (Haemophilus influenzae) was 0.008 µg/mL (≈ 0.0191 µM) and the MIC50 (Haemophilus influenzae) was 0.008 µg/mL (≈ 0.0191 µM). For the same molecule, the MIC90 (Haemophilus influenzae) was 0.015 µg/mL (≈ 0.0358 µM), the MIC (Staphylococcus aureus [11]) was 0.012 µg/mL (≈ 0.0286 µM) and the deltalog10CFU/ml (Staphylococcus aureus [12]) was 5.9. For the same molecule, the Activity (Streptococcus pneumoniae [13]) was “Active”, the deltalog10CFU/ml (Streptococcus pneumoniae [14]) was 3.3 and the MIC (Streptococcus pneumoniae [15]) was 0.015 µg/mL (≈ 0.0358 µM). It also gave a deltalog10CFU/ml (Staphylococcus aureus [16]) of 5, an MIC50 (Staphylococcus aureus [17]) of 0.12 µg/mL (≈ 0.286 µM) and an MIC90 (Staphylococcus aureus [17]) of 0.25 µg/mL (≈ 0.596 µM). It also gave a deltalog10CFU/ml (Streptococcus pneumoniae [18]) of 4, an MIC50 (Staphylococcus aureus [19]) of 0.12 µg/mL (≈ 0.286 µM) and an MIC90 (Staphylococcus aureus [19]) of 0.25 µg/mL (≈ 0.596 µM). It also gave a Ratio (Streptococcus pneumoniae [20]) of 9, a Ratio (Streptococcus pneumoniae [21]) of 9 and a solubility [22] of 4520 µg/mL (≈ 10800 µM). For the same molecule, the deltalog10CFU/ml (Staphylococcus aureus [23]) was 6.3, the Activity (Streptococcus pneumoniae [24]) was “Active” and the MIC (Moraxella catarrhalis) was at most 0.015 µg/mL. For the same molecule, the MIC50 (Moraxella catarrhalis) was at most 0.015 µg/mL, the MIC90 (Moraxella catarrhalis) was at most 0.015 µg/mL and the MIC50 (Streptococcus pneumoniae [25]) was 0.12 µg/mL (≈ 0.286 µM). For the same molecule, the MIC90 (Streptococcus pneumoniae [25]) was 0.25 µg/mL (≈ 0.596 µM), the deltalog10CFU/ml (Staphylococcus aureus [26]) was 6.5 and the deltalog10CFU/ml (Streptococcus pneumoniae [27]) was 3.8. It also gave an MIC (Staphylococcus aureus [28]) of 0.12 µg/mL (≈ 0.286 µM), a deltalog10CFU/ml (Streptococcus pneumoniae [29]) of 7.2 and an MIC (Streptococcus pneumoniae [30]) of 0.12 µg/mL (≈ 0.286 µM). For the same molecule, the pKa [31] was 6.13.
